Source: PubChem BioAssay (SRMLSC)
HCT116 PTEN-null – PTEN-deleted cell growth suppression. HCT116 PTEN-null viability, CellTiter-Glo, 60 h; active compounds read low. viability, % at 10 µM. actives 1.2% (n = 140,000). AID 827;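 active = viability at or below a set limit, 4 SD under the median of all tested compounds, cut at about 3.7% in these data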;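 also: PTEN knockout HCT116 line with beta catenin targeted HCT116 as companion control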
HUVEC prolif 384 – human endothelial cell proliferation inhibition; HUVEC proliferation, CellTiter-Glo luminescence, 72 h; active compounds read low; viability, % at 10 µM (by protocol); actives 1.1% (n = 86,000); AID 648;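 active = viability at or below 30%; inactive = viability above 30%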;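 also: 100% = median luminescence of DMSO-only cell control wells on each plate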
Fibroblast inh – blocks proliferation of human lung fibroblasts | LL 47 human lung fibroblast viability, ATP luminescence; active compounds read low | viability, % at 10 µM | actives 1.1% (n = 85,000) | AID 719;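 active = viability at or below 50% in the single dose screen; inactive = viability above 50%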;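 also: compound exposure lasted 72 h before the ATP readout; 100% = median luminescence of untreated cell-only wells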
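Test system: LL 47 human lung fibroblasts / Incubation: 72 h compound exposure at 37 °C after overnight plating / Technique: luminescent ATP detection, CellTiter-Glo / Compound dosing: 0.1% DMSO in all compound wells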
HCT116 bCat-KO – beta-catenin-lacking colon tumor cell growth suppression. AID 818. HCT116 beta-catenin knockout viability, CellTiter-Glo, 60 h; active compounds read low. viability, % at 10 µM. actives 1.5% (n = 140,000);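 active = viability at or under a set limit, the compound median less 4 SD, cut at about 6% in these data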;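 also: 0% = Hyamine 1622 control at 20 µM and 100% = untreated cell control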
H69AR inhibit – growth inhibitors of human H69AR lung tumor cells; H69AR lung tumor viability, ATP luminescence, 72 h; active compounds read low; viability, % at 10 µM; actives 6% (n = 85,000); AID 598;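 active = viability at or below 40%; inactive = viability above 40%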;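 also: multidrug resistant small cell line overexpressing MRP-1 efflux transporter; 100% = mean luminescence of untreated control wells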
* marks the source's active call; other numbers are inactive results; . = no result shown. This is one part of a sample in which hits are shown more often than they occur.

SMILES	HCT116 PTEN-null	HUVEC prolif 384	Fibroblast inh	HCT116 bCat-KO	H69AR inhibit
COc1ccc(-c2nn(-c3ccccc3)cc2CNC(=O)c2cccc([N+](=O)[O-])c2)cc1	72	.	.	74	.
CCc1ccc(-c2nc(CN3CCCC(C(=O)O)C3)c(C)o2)cc1 (stereo not drawn)	91	108	98	109	107
CCOC(=O)CN1C(=O)C(O)(CC(=O)c2ccco2)c2ccccc21 (stereo not drawn)	72	108	100	79	26*
Cc1cccc(OCCC(=O)N(C)CC(=O)Nc2cccc3ccccc23)c1	79	.	.	86	.
COc1ccccc1NC(=O)N1CCC(c2nc3cc(C)c(C)cc3[nH]2)CC1	14	37	48*	16	27*
O=C(c1cccc(Cl)c1)c1nn(-c2ccccc2)c(=O)cc1C(F)(F)F	1.1*	.	.	2.5*	.
CC(=O)Oc1cc2c(cc1Cl)C1(CC(c3ccccc3Cl)O2)CC(C)(C)NC(=S)N1 (stereo not drawn)	2.0*	79	92	2.0*	32*
c1ccc(Nc2nc(N3CCCCC3)nc(N3CCNCC3)n2)cc1	1.4*	.	.	1.5*	.
CCC(C)NS(=O)(=O)c1ccc(S(=O)(=O)N2CC=C(c3ccc(F)cc3)CC2)cc1 (stereo not drawn)	64	.	.	58	.
CCn1nc(C)c(/C=N/NC(=O)c2ccc3c(c2)c(C)c(C)n3Cc2ccccc2)c1C	88	.	.	91	.
CCCN1C(=O)/C(=C2\SC(N3CCCCC3)=NC2=O)c2ccccc21	62	89	.	65	19*
COc1ccccc1N1CCN(c2nc3ccccn3c(=O)c2C=O)CC1	91	.	.	85	.
C=CCOC(=O)c1sc(N2C(=O)c3oc4ccccc4c(=O)c3C2c2ccco2)nc1C (stereo not drawn)	.	35	58	.	17*
O=C1/C(=C/c2cccnc2)Oc2cc(OS(=O)(=O)c3ccccc3)ccc21	71	91	105	81	3.4*
CCNc1ccc(C(=O)OCC)cc1NC(=O)c1cccc(N(C)C)c1	16	50	51	17	22*
COc1cccc(/C=N/n2c(-c3ccco3)nc3ccccc3c2=O)c1OC	108	.	.	104	.
O=c1nccc(NCc2ccco2)[nH]1	94	107	107	90	103
Cn1c(C(=O)NCCCN2CCOCC2)cc2c(=O)n(C)c3ccccc3c21	71	88	93	65	106
COCCNC(=S)N/N=C/c1ccc(OCc2ccc(C(=O)OC)cc2)cc1	83	.	.	89	.
Cc1ccc(S(=O)(=O)n2c([N+](=O)[O-])cnc2C)c(C)c1C	97	.	.	89	.
Cn1c(=O)[nH]c(=O)c2c1nc(CN1CCN(c3cccc(Cl)c3)CC1)n2CCc1ccccc1	74	73	85	79	2.8*
CCc1ccc2c(c1)C1(C(=O)N2)N2CCCC2C(C(=O)c2ccc3ccccc3c2)C12C(=O)Nc1ccccc12 (stereo not drawn)	1.1*	.	.	1.3*	.
O=C(NCCN1CCOCC1)c1cc(=O)[nH]c2ccc(Br)cc12	84	89	104	94	89
N#C/C(=C/c1ccc(-c2ccc(S(N)(=O)=O)cc2)o1)c1nc2ccccc2s1	1.8*	.	.	1.5*	.
COC(=O)c1c(NC(=O)CN2C(=O)NC3(CCc4ccccc4C3)C2=O)sc2c1CCCCC2 (stereo not drawn)	90	.	.	83	.
SMILES	HCT116 PTEN-null	HUVEC prolif 384	Fibroblast inh	HCT116 bCat-KO	H69AR inhibit
Cn1c(=O)c2c(nc(NCc3ccc4c(c3)OCO4)n2Cc2ccccc2Cl)n(C)c1=O	93	65	89	81	38*
Cc1ccc(S(=O)(=O)Nc2cccc(NC(=O)CN3CCCCC3)c2)cc1	92	.	.	84	.
CCCCN1C(=O)C(O)(CC(=O)c2ccco2)c2cc(Br)ccc21 (stereo not drawn)	15	65	68	14	21*
CCCCCCC(=O)Nc1ccc(C(=O)N/N=C/c2cccnc2)cc1	90	.	.	95	.
CC(C)NC(=O)C12CC3CC(C1)CC(n1cnc(Cl)n1)(C3)C2	88	.	.	96	.
O=C1c2cccc3c(O)ccc(c23)C(=O)N1Cc1ccccc1	118	.	.	101	.
Cc1ccc(-c2nnn(CC(=O)Nc3ccc(S(=O)(=O)N4CCC(C)CC4)cc3)n2)cc1	56	66	68	75	21*
N#Cc1ccc(NC(=O)Nc2ccc(Cl)cc2)cc1	3.4*	35	39*	4.0*	7.1*
Cn1c(=O)c2[nH]c(CNCc3ccccc3Cl)nc2n(C)c1=O	90	93	94	94	90
Nc1cc2nsnc2cc1Br	10	.	.	1.8*	.
Cc1[nH]c2ccccc2c1C1(O)C(=O)N(C(C)C)c2ccccc21 (stereo not drawn)	95	92	91	95	47
CC1CCN(c2ccc(NC(=S)NC(=O)c3ccc(-c4cccc([N+](=O)[O-])c4)o3)cc2)CC1	66	72	75	66	25*
COc1ccc(-c2cc(N)n(S(=O)(=O)c3c(F)c(F)c(F)c(F)c3F)n2)cc1OC	2.1*	2.2*	2.6*	5.7*	1.4*
Cc1cc(NC(=O)Cc2ccccc2)nc2c1c(=O)oc1ccccc12	91	.	.	97	.
CCN(c1ccccc1)S(=O)(=O)c1ccc(Oc2ccc(-n3ccnc3)cc2)nc1	52	75	49*	55	64
CCOC(=O)c1[nH]c2ccc(F)cc2c1NC(=O)CN1CCN(C/C=C/c2ccccc2)CC1	48	2.6*	14*	56	3.6*
Cc1cc(N2CCN(c3ccc([N+](=O)[O-])c4cccnc34)CC2)c2ccccc2n1	23	.	.	3.5*	.
CC(C)OC(=O)CC(=O)CSc1nc2c(cc1C#N)CCC2	15	81	93	27	24*
C/C(=N\NC(=O)OC(C)(C)C)c1cccc([N+](=O)[O-])c1	100	.	.	90	.
O=C(N/N=C\c1ccc(CNS(=O)(=O)c2ccc(Cl)cc2)o1)C(=O)Nc1ccc(Oc2ccccc2)cc1	2.0*	.	.	1.4*	.
Cc1ccc(Nc2ncnc3c2oc2ccccc23)cc1	91	82	99	90	54
COc1cc(/C=c2\s/c(=C(/C#N)C(=O)N3CCCC3)n(-c3ccccc3)c2=O)ccc1O	28	12*	77	64	10*
O=C(Nc1nc(-c2ccccn2)cs1)C1CC(=O)N(c2ccc3c(c2)OCCO3)C1 (stereo not drawn)	20	.	.	25	.
CCOC(=O)/C=C/C(=O)OCC(=O)Nc1ccc(Cl)cn1	83	83	70	82	81
Cc1ccccc1OCc1nc2ccccc2c(=O)n1/N=C/c1cn[nH]c1-c1ccc(Br)cc1	2.7*	.	.	19	.
COc1cc(N/C=C(\C(C)=O)c2ccccc2)cc(OC)c1	98	.	.	86	.
COc1ccc2c(=O)c3c(=O)n(Cc4ccco4)c(-c4cc(OC)c(OC)c(OC)c4)nc3oc2c1	49	70	78	54	13*
CCc1ccc(-c2nc(CN3CCC(C(=O)NCCN(CC)c4ccccc4)CC3)c(C)o2)cc1	1.7*	2.3*	17*	1.9*	1.6*
CCN(CC)CCCN1C(=O)C(=O)/C(=C(/O)c2cnn(-c3ccccc3)c2C)C1c1ccncc1 (stereo not drawn)	.	86	93	.	88
